The text below walks through data of ChEMBL document CHEMBL2384954, “Benzofuran-, benzothiophene-, indazole- and benzisoxazole-quinones: excellent substrates for NAD(P)H:quinone oxidoreductase 1” (Bioorg Med Chem, 2013).

Assay [1] has as its target NAD(P)H dehydrogenase [quinone] 1 (Homo sapiens) (UniProt P15559). The assay is described as follows: Activity at human recombinant NQO1 assessed as initial rate of cytochrome c reduction during the first 0 to 30 s by spectrophotometry.
Assay [2] shares this target. Put plainly: Activity at human recombinant NQO1 assessed as average rate of irreversible NADH oxidation after 30 to 40 mins by HPLC analysis. The procedure, abridged:
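Recombinant human NQO1 incubated with 50 µM quinone and 200 µM NADH in 25 mM Tris-HCl pH 7.4, 30–40 min at 22 °C. Reverse-phase C18 HPLC with methanol/10 mM potassium phosphate pH 6.0 gradient; NADH oxidation quantified at 340 nm. Average rate expressed as µmol NADH oxidized/min/mg NQO1.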

Sequence of NAD(P)H dehydrogenase [quinone] 1 (Homo sapiens) (P15559 whole entry): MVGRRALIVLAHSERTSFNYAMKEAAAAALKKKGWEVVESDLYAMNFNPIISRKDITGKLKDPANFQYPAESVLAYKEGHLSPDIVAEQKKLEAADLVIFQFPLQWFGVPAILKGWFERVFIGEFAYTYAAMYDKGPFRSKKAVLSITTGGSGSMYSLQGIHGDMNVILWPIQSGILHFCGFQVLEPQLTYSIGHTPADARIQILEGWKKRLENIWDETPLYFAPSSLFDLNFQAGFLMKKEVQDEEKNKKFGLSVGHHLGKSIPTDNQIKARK

`COC1=CC(=O)c2sc(C=O)cc2C1=O`: the figures for the Activity in assay [1] and in assay [2] were 897 µmol/min/mg and 27.4 µmol/min/mg, respectively.
For `COC1=CC(=O)c2c(c(CO)nn2C)C1=O`, in that order: 247 µmol/min/mg and 38.1 µmol/min/mg.
For `COC1=CC(=O)c2c(c(C)nn2C)C1=O`, in that order: 55.3 µmol/min/mg and 19.6 µmol/min/mg.
For `COC1=CC(=O)c2onc(C)c2C1=O`, in that order: 290 µmol/min/mg and 27.6 µmol/min/mg.
As to `COC1=CC(=O)c2sc(C)cc2C1=O`, the figures for the Activity in assay [1] and in assay [2] were 553 µmol/min/mg and 5.51 µmol/min/mg, respectively.
With `COC1=CC(=O)c2sc(C)c(CO)c2C1=O`, the Activity in assay [1] worked out at 236 µmol/min/mg.
For the compound `COC1=CC(=O)c2c(c(C)c(CO)n2C)C1=O`, the Activity in assay [2] came out at 2.49 µmol/min/mg.
Turning to `COC1=CC(=O)c2sc(CO)cc2C1=O`, the Activity came to 927 µmol/min/mg in assay [1] and 63.8 µmol/min/mg in assay [2].
For `COC1=CC(=O)c2sc(COC(C)=O)cc2C1=O`, in that order: 900 µmol/min/mg and 24.5 µmol/min/mg.
On to `COC1=CC(=O)c2c(c(CO)c(C)n2C)C1=O`, for which the Activity in assay [2] is 1.25 µmol/min/mg.
Consider `COC1=CC(=O)c2oc(CO)c(C)c2C1=O`, for which the Activity in assay [1] came to 1020 µmol/min/mg; in assay [2], 80.8 µmol/min/mg.
`CC1=CC(=O)c2ccccc2C1=O`: the Activity in assay [1] came to 1220 µmol/min/mg.
`COC(=O)c1cc2c(s1)C(=O)C=C(OC)C2=O`: the Activity in assay [1] was 555 µmol/min/mg; in assay [2], 53.9 µmol/min/mg.
`COC1=CC(=O)c2sc(CO)c(C)c2C1=O`: the Activity in assay [1] was determined as 468 µmol/min/mg.
On to `COC1=CC(=O)c2oc(C)c(C(C)O)c2C1=O` (stereo not given), for which the Activity was found to be 585 µmol/min/mg in assay [1] and 87.9 µmol/min/mg in assay [2].
